24 molecules from ChEMBL document CHEMBL1156905, “N-heterocyclic derived M1 positive allosteric modulators” (Bioorg Med Chem Lett, 2010) can be followed below.

Calls of active or inactive are those of the source. The calls are words filed in the database; no cut-off is given here.

In data set [1] the target is T1, Muscarinic acetylcholine receptor M1 (Homo sapiens) (UniProt P11229).
T1 sequence (whole entry): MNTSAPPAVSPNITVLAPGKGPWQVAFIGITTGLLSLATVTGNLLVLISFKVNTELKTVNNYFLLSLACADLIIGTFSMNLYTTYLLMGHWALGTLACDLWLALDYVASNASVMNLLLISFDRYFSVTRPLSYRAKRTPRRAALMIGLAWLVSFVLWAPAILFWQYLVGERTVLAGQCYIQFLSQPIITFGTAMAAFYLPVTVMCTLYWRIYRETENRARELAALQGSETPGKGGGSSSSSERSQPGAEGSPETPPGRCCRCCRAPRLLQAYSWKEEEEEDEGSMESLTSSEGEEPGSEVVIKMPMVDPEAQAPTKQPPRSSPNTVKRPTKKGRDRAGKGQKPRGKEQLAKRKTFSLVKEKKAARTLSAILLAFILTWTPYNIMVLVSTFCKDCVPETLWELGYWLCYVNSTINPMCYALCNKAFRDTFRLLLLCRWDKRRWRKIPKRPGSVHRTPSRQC
As to the kind of experiment: Allosteric modulator activity at human muscarinic M1 receptor expressed in CHO cells assessed as potentiation of acetylcholine-induced calcium mobilization by FLIPR assay. Type of data set: functional, cell-based. For orientation: Calcium assays in cells follow changes in intracellular calcium, usually with a dye or a luminescent sensor.

The species named for data set [2] is Homo sapiens. As to the kind of experiment: Protein binding in human plasma. As to conditions: read-out: PPB (converted).
A short description of data set [3]: Protein binding in rat plasma. As to conditions: read-out: PPB (converted). It counts as ADME, cell-free. The method, boiled down:
(§1)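 Binding in rat and human serum/plasma measured by equilibrium dialysis.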

Data set [4] is filed under the species Homo sapiens. As to the kind of experiment: Protein binding in human plasma. The conditions noted are these: read-out: PPB (converted). This is another data set of the same source.
Another data set deals with Plasma. As to the kind of experiment: Fraction unbound in human plasma. It counts as ADME, cell-free. The method, boiled down: as §1
Data set [5] is described as follows: Fraction unbound in rat plasma. Type of data set: ADME, cell-free. The method, boiled down: as §1
Data set [6] can be described thus: Ratio of drug level in brain to plasma in Sprague-Dawley rat at 10 mg/kg, po. Type of data set: ADME, organism-based. On the set-up: dose 10 mg/kg, route oral. The method, boiled down:
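Sprague–Dawley rats dosed orally at 10 mg/kg in 0.5% methocel; brain to plasma level ratio; interanimal variability under 20%.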

Data set [7] in a line: Plasma concentration in ip dosed mouse after 24 hrs.
Data set [8] concerns the target T1, Muscarinic acetylcholine receptor M1 (Homo sapiens). As to the kind of experiment: Allosteric modulator activity at human muscarinic M1 receptor expressed in CHO cells assessed as potentiation of acetylcholine-induced calcium mobilization at 1 uM by FLIPR assay. Type of data set: functional, cell-based. An outline of the steps: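 CHO cells expressing human M1; acetylcholine dose response run with fixed 1 µM potentiator (also 0.01–100 µM series), calcium mobilization by FLIPR; fold left-shift of acetylcholine curve recorded.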

A short description of data set [9]: Ratio of drug level in rat cerebrospinal fluid to unbound fraction in rat plasma. It counts as ADME, CSF/Plasma. The conditions noted are these: in vivo.
A further data set deals with Mus musculus. As to the kind of experiment: Reversal of cognitive deficits in contextual fear conditioning in mouse at 10 mg/kg, ip after 24 hrs in presence of Scopolamine. It counts as functional, organism-based. The arrangement: dose 10 mg/kg. The method, boiled down:
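Mouse contextual fear conditioning (episodic memory model); mice given scopolamine before exposure to novel environment; test agent 10 mg/kg ip; reversal compared with scopolamine-alone group; plasma levels sampled.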

The target in data set [10] is T1, Muscarinic acetylcholine receptor M1 (Homo sapiens). As to the kind of experiment: Agonist activity at human muscarinic M1 receptor expressed in CHO cells assessed as potentiation of acetylcholine-induced calcium mobilization at >= 10 uM by FLIPR assay. Type of data set: functional, cell-based.
The species entered for data set [11] is Homo sapiens. As to the kind of experiment: Fraction unbound in human plasma.

Take `O=C(O)c1cn(Cc2ccc(-n3cnc(-c4ccccc4)c3)cc2)c2cccc(F)c2c1=O`: in [1], the Activity was 39 nM.

For `O=C(O)c1cn(Cc2ccc(-n3cccn3)cn2)c2c(F)cccc2c1=O`, in data set [1], the Activity was 1400 nM.

As for `O=C(O)c1cn(Cc2ccc(-n3ccc(C(F)(F)F)n3)cc2)c2cccc(F)c2c1=O`, in [1], the Activity was 290 nM.

For the molecule `O=C(O)c1cn(Cc2ccc(N3CCOC3=O)cc2)c2cccc(F)c2c1=O`, in data set [1], the Activity is 500 nM. Further, the results for the fraction unbound (in the data set listed under Homo sapiens [2]; in data set [3]) were 0.224 and 0.116, respectively.

Consider `Cc1cn(-c2ccc(Cn3cc(C(=O)O)c(=O)c4c(F)cccc43)cc2)cn1`, for which, in data set [1], the Activity is 140 nM. Further, in the data set filed under Homo sapiens [4], the fraction unbound is 0.111.

Take `Cc1nn(-c2ccc(Cn3cc(C(=O)O)c(=O)c4c(F)cccc43)cc2)c2ccccc12`: the Activity in data set [1] was determined as 620 nM.

In the case of `Cc1nccn1-c1ccc(Cn2cc(C(=O)O)c(=O)c3c(F)cccc32)cc1`, the Activity in data set [1] amounted to 920 nM.

As to `O=C(O)c1cn(Cc2ccc(-n3ccc4ncccc43)cc2)c2cccc(F)c2c1=O`, the Activity in data set [1] was 150 nM.

In the case of `O=C(O)c1cn(Cc2ccc(N3CCCC3=O)cc2)c2cccc(F)c2c1=O`, the Activity in data set [1] was 2500 nM.

For the molecule `O=C(O)c1cn(Cc2ccc(-n3cccn3)nc2)c2c(F)cccc2c1=O`, the Activity in data set [1] was found to be 864 nM.

With `O=C(O)c1cn(Cc2ccc(-n3ccc4cnccc43)cc2)c2cccc(F)c2c1=O`, the Activity in [1] turned out to be 160 nM. Also, in the data set listed under Homo sapiens [4], the fraction unbound is 0.031.

As to `O=C(O)c1cn(Cc2ccc(-n3nnc4ccccc43)cc2)c2cccc(F)c2c1=O`, in [1], the Activity worked out at 228 nM.

Consider `O=C(O)c1cn(Cc2ccc(-n3cnc4ccccc43)cc2)c2cccc(F)c2c1=O`, for which the Activity in data set [1] worked out at 96 nM. Also, the fraction unbound in the data set listed under Homo sapiens [4] was 0.084; in data set [5], 0.039. The Fu with Plasma came out at 9%.

In the case of `O=C(O)c1cn(Cc2ccc(-n3ccnc3)cc2)c2cccc(F)c2c1=O`, the Activity in [1] stood at 110 nM. In addition, the fraction unbound in the data set filed under Homo sapiens [4] is 0.162.

For `Cc1ccn(-c2ccc(Cn3cc(C(=O)O)c(=O)c4c(F)cccc43)cc2)n1`, the Activity in data set [1] worked out at 36 nM. In addition, the fraction unbound (in the data set listed under Homo sapiens [2]; in [3]) was 0.057 throughout.

Broadly, the Kp is the ratio of the level in a tissue or fluid to that in plasma or blood. Take `O=C(O)c1cn(Cc2ccc(-n3cccn3)cc2)c2c(F)ccc(F)c2c1=O`: in data set [6], the Kp is 0.03. In addition, the Activity in data set [1] is 171 nM. Further, the concentration at 24 h in [7] was 9 µM. For the same molecule, the fold change (FC) in data set [8] was found to be 46. In addition, in the data set listed under Homo sapiens [4], the fraction unbound was 0.043. Further, in [9], the Ratio came out at 0.1. For the same molecule, the outcome (with Mus musculus; in data set [10]) was Active.

On to `O=C(O)c1cn(Cc2ccc(-n3cccn3)cc2)c2c(F)cccc2c1=O`, for which the Activity in data set [1] turned out to be 96 nM.

As for `O=C(O)c1cn(Cc2ccc(-n3cccn3)cc2)c2cccc(F)c2c1=O`, the Kp in [6] was 0.04. For the same molecule, the Activity in data set [1] stood at 94 nM. Besides, the fraction unbound in the data set filed under Homo sapiens [2] was 0.116; in data set [3], 0.116; in data set [5] it was 0.1; in the data set listed under Homo sapiens [11] it was 0.1. Further, the Ratio in data set [9] was 0.05.

Regarding `O=C(O)c1cn(Cc2ccc(-n3ccc4cccnc43)cc2)c2cccc(F)c2c1=O`, the Activity in data set [1] came out at 90 nM.

With `COc1ccc(Cn2cc(C(=O)O)c(=O)c3ccccc32)cc1`, the Activity in data set [1] came out at 660 nM.

In the case of `O=C(O)c1cn(Cc2ccc(-n3cccn3)nn2)c2c(F)cccc2c1=O`, the Activity in data set [1] worked out at 24000 nM.

For `O=C(O)c1cn(Cc2ccc(-n3cccc3)cc2)c2cccc(F)c2c1=O`, the Activity in data set [1] amounted to 181 nM. Further, the fraction unbound (in the data set filed under Homo sapiens [2]; in data set [3]) was 0.003 in each case.

Turning to `O=C(O)c1cn(Cc2ccc(-n3ccc4ccccc43)cc2)c2cccc(F)c2c1=O`, the Activity in data set [1] was found to be 250 nM.

In the case of `Cc1ccnn1-c1ccc(Cn2cc(C(=O)O)c(=O)c3c(F)cccc32)cc1`, the Activity in [1] was 2900 nM.
